Key:
YUC monooxygenase = YUC monooxygenase inhibitors; cited from earlier work
[1] = tested on: Arabidopsis thaliana seedlings; assay: Primary and lateral root growth of Arabidopsis seedlings; type: in vivo; conditions: IAA at 0.05 µM
Procedure, shortened: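 Primary root: seedlings grown vertically 6–8 d at 24 °C, continuous light, on GM plates with test compound (5 µM estradiol added for inducible lines); length recorded from photographs. Lateral root: seedlings grown vertically 6 d, moved to horizontal GM plates (2 g/L gellan gum) with chemicals for 2 d at 24 °C; lateral roots counted and primary root length measured.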

[2] = tested on: DII-VENUS fusion reporter protein; conditions: IAA application; cited from earlier work
AtAFB5–IAA7 = AtAFB5–IAA7 (Arabidopsis thaliana, UniProt Q9LTX2); assay: SPR analysis of auxin-induced AFB5-IAA7 degron peptide interaction; type: binding
[3] = tested on: Rice (Oryza sativa cv. Nipponbare) seedlings; assay: Rice seedling primary root and mesocotyl assays; type: in vivo
Procedure, shortened: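 Rice cv. Nipponbare seeds sterilised 20 min in 6% hypochlorite, rinsed, then germinated 2 d in sterile water at 28 °C in the dark. Mesocotyl: seedlings submerged 5 d in water with chemicals. Root: seedlings grown on 0.6% water agar with chemicals (n = 11). Both at 25 °C, 18 h light/6 h dark.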

[4] = tested on: AtGH3.3, IAA19, YUC6 expression; assay: qRT-PCR of auxin-related genes in Arabidopsis; type: in vivo; conditions: after 60 min of treatment
Procedure, shortened: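 Seedlings from vertical GM plates moved to liquid GM for 24 h, then harvested at intervals (10–60 min) after test compound was added. SYBR qRT-PCR: 95 °C 20 s, then 40 cycles of 95 °C 3 s and 60 °C 30 s. ΔΔCt normalised to UBQ10; n = 4, Tukey HSD vs mock.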

AtTIR1–IAA7 peptide = AtTIR1–IAA7 peptide (Arabidopsis thaliana, UniProt Q570C0); assay: SPR analysis of auxin-induced TIR1-IAA7 degron peptide interaction; type: binding
[5] = tested on: Arabidopsis mutants tir1-1 afb2-1, axr1-3, sav3-2, yucQ; assay: Lateral root formation in auxin signaling and biosynthesis mutants; type: in vivo, Arabidopsis thaliana
Procedure, shortened: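 Signalling and biosynthesis mutant seedlings, 4 d old, incubated with test compound for 3 more days. sav3-2 co-treated with 1 µM yucasinDF; yucQ co-treated with 1 µM kynurenine. Read-out was lateral root formation.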

Physcomitrium patens = assay: Moss GH3::GUS reporter line phenotype; type: in vivo; conditions: 10 μM, 15 d
Procedure, shortened: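 P. patens GH3::GUS reporter colonies cultured 15 d on BCDATG medium (0.8% agar) with or without 10 µM test compound and 10 µM IAA. GUS visualised histochemically with X-Gluc; ectopic leafy-like primordia scored.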

endogenous IAA = conditions: within 30 min; cited from earlier work
AtGH3.11/JAR1 = conditions: cited from earlier work
auxin-conjugating GH3s = conditions: competitive inhibitor; cited from earlier work
TAA1 = conditions: cited from earlier work

Chain of AtAFB5–IAA7 (Q9LTX2 whole entry, other chains not shown): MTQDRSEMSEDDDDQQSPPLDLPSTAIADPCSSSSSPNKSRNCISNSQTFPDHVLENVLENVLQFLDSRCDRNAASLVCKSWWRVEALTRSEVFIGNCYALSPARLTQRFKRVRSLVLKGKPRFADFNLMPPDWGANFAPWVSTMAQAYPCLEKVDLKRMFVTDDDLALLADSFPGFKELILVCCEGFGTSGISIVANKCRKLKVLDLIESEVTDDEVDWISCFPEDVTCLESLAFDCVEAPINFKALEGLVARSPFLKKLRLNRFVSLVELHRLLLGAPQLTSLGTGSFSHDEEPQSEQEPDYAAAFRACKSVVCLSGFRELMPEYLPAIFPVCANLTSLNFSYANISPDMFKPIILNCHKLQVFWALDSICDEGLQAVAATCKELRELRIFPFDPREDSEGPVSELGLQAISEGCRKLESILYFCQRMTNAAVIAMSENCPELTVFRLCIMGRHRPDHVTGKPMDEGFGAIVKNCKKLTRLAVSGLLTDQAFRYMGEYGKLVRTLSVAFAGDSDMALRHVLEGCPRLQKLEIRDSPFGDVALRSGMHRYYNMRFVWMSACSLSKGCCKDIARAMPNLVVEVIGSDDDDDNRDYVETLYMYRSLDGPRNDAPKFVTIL
Chain of AtAFB5–IAA7 (Q39255 whole entry partner, other chains not shown): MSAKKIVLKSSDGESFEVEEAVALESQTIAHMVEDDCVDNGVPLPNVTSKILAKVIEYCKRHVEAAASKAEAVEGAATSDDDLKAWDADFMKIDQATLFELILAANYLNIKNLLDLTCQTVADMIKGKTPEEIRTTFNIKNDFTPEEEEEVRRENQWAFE
Chain of AtTIR1–IAA7 peptide (Q570C0 whole entry, other chains not shown): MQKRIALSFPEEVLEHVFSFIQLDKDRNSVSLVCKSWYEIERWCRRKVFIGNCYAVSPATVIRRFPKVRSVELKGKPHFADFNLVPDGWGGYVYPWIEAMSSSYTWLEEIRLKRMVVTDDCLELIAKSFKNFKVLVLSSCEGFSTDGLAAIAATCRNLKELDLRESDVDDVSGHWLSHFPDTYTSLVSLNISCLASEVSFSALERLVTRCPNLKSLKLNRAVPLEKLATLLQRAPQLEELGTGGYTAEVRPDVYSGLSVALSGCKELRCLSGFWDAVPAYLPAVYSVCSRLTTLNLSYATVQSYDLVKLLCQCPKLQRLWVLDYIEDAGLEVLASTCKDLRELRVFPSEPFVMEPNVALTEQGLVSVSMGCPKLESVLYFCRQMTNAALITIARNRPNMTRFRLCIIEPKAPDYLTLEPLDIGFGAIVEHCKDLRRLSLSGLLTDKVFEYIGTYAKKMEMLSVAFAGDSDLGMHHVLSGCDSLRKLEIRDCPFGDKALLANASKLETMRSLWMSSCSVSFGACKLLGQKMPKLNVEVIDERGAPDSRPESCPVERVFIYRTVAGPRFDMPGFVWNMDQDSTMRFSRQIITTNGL
Chain of AtTIR1–IAA7 peptide (Q39255 whole entry partner, other chains not shown): as the sequence (Q39255 whole entry partner, other chains not shown) above

OB(O)c1ccc(Oc2ccccc2)cc1 [PPBo]
IAA production (YUC monooxygenase): block IAA production

O=C(O)Cc1c[nH]c2ccccc12 [IAA, indole-3-acetic acid]
lateral root formation in WT roots [1]: promoted lateral root formation
time to decomposition of DII-VENUS after application [2]: ≤ 10 min
effect on AFB5–IAA7 peptide association and dissociation (AtAFB5–IAA7): promotes interaction
mesocotyl elongation in rice ([3]; aerial part of rice seedlings): promoted mesocotyl elongation
primary root elongation in rice ([3]; rice roots): suppressed primary root elongation
expression of auxin biosynthesis gene YUC6 [4]: down-regulated
effect on TIR1–IAA7 peptide association and dissociation (AtTIR1–IAA7 peptide): promotes interaction
lateral root formation in sav3-2 and yuc Q mutants ([5]; auxin biosynthesis mutants): induced by IAA to a similar extent as WT plants
lateral root formation in tir1-1 afb2-1 and axr1-3 mutants ([5]; auxin signaling mutants): showed resistance
ectopic formation of leafy-like primordia (Physcomitrium patens): has not been induced

S=c1nc(-c2ccc(Cl)cc2)[nH][nH]1 [yucasin]
endogenous IAA level (endogenous IAA): decreased the endogenous IAA to almost basal level

COCCC(=O)N1C[C@@H]2C[C@H](C1)c1ccc(NC(=O)c3ccc(-c4ccccc4)cc3)c(=O)n1C2 [jarin-1]
inhibition of AtGH3.11/JAR1 (AtGH3.11/JAR1): selectively inhibits

Nc1ncnc2c1ncn2[C@@H]1O[C@H](COP(=O)(O)OCCc2c[nH]c3ccccc23)[C@@H](O)[C@H]1O [AEIP, Adenosine-5-[2-(1H-indol-3-yl)ethyl]phosphate]
in vitro activity against auxin-conjugating GH3s (auxin-conjugating GH3s): micromolar range

Nc1ccccc1C(=O)C[C@H](N)C(=O)O [L-kynurenine]
inhibition of TAA1 (TAA1): competitively inhibit
